Measurements from different studies.
Lines come from different studies, so protocols differ.
Organism: Staphylococcus aureus
Observed: microbial growth

Compound | test | system | setting | inhibition zone [mm]
COc1cc(C=CC(=O)CC(c2ccc([N+](=O)[O-])cc2)n2ccnc2)ccc1O (stereo not shown) | disc diffusion | ATCC29213 | 500 µg/mL | 7
CCOC(=O)C1=C(C)N2NC(C)(c3ccccc3O)N(C(Cc3c[nH]c4ccccc34)C(=O)O)C2=NC1c1ccc(Cl)cc1 (stereo not shown) | – | ATCC25923 | 10 µg/mL, 24 h | 18
CC(C)Cc1nn(-c2nc3ccc(Cl)cc3s2)c2c1C(=O)c1ccccc1-2 | well diffusion | NCIM5021 | 1000 µg/mL | 11
COc1cc(C=Cc2cc(-c3ccc(N(C)C)cc3)nc(O)n2)ccc1O | disc diffusion | ATCC29213 | 500 µg/mL | 6.33
CC(C)c1nn(-c2nc3ccccc3s2)c2c1C(=O)c1ccccc1-2 | well diffusion | NCIM5021 | 1000 µg/mL | 12
N#Cc1c(-c2ccc(Cl)cc2)nc2n(c1=O)NC(c1ccccc1O)N2C(Cc1c[nH]c2ccccc12)C(=O)O (stereo not shown) | – | ATCC25923 | 15 µg/mL, 24 h | 32
COc1ccc2nc(-n3nc(CC(C)C)c4c3-c3ccccc3C4=O)sc2c1 | well diffusion | NCIM5021 | 1000 µg/mL | 13
O=C(O)c1cn(C2CC2)c2cc(N3CCNCC3)c(F)cc2c1=O | – | SG511 | 1000 µg/mL | 18
CC(C)Cc1nn(-c2nc3ccc(Br)cc3s2)c2c1C(=O)c1ccccc1-2 | well diffusion | NCIM5021 | 125 µg/mL | 11
CC(C(=O)O)N1c2nc(-c3ccc(Cl)cc3)c(C#N)c(=O)n2NC1c1ccccc1O (stereo not shown) | – | ATCC25923 | 10 µg/mL, 24 h | 14
COc1cc(C=CC(=O)CC(c2ccc(N(C)C)cc2)n2ccnc2)ccc1O (stereo not shown) | disc diffusion | ATCC29213 | 500 µg/mL | 10.7
[H]/N=C(/N)N[C@H]1[C@H](O)[C@@H](O)[C@H](O[C@@H]2O[C@@H](C)[C@](O)(C=O)[C@H]2O[C@@H]2O[C@@H](CO)[C@H](O)[C@@H](O)[C@@H]2NC)[C@@H](N/C(N)=N\[H])[C@@H]1O | well diffusion | NCIM5021 | 125 µg/mL | 20
CCOC(=O)C1=C(C)N2NC(c3ccccc3O)N(C(Cc3c[nH]c4ccccc34)C(=O)O)C2=NC1c1ccc(Cl)cc1 (stereo not shown) | – | ATCC25923 | 10 µg/mL, 24 h | 19
O=C(O)c1cn(C2CC2)c2cc(N3CCNCC3)c(F)cc2c1=O | disc diffusion | – | 100 µg/mL, 24 h | 24
CC(=O)C1=C(C)N2NC(c3ccccc3O)N(C(Cc3c[nH]c4ccccc34)C(=O)O)C2=NC1c1ccc(Cl)cc1 (stereo not shown) | – | ATCC25923 | 15 µg/mL, 24 h | 32
Cc1ccc2nc(-n3nc(CC(C)C)c4c3-c3ccccc3C4=O)sc2c1 | well diffusion | NCIM5021 | 500 µg/mL | 11
CC1(C)S[C@@H]2[C@H](NC(=O)[C@H](N)c3ccc(O)cc3)C(=O)N2[C@H]1C(=O)O | disc diffusion | ATCC29213 | 500 µg/mL | 10.8
CC(C(=O)O)N1C2=NC(c3ccc(Cl)cc3)C3=C(OC(C)(C)OC3=O)N2NC1(C)c1ccccc1O (stereo not shown) | – | ATCC25923 | 10 µg/mL, 24 h | 10
CN[C@H](CC(C)C)C(=O)N[C@H]1C(=O)N[C@@H](CC(N)=O)C(=O)N[C@H]2C(=O)N[C@H]3C(=O)N[C@H](C(=O)N[C@H](C(=O)O)c4cc(O)cc(O)c4-c4cc3ccc4O)[C@H](O)c3ccc(c(Cl)c3)Oc3cc2cc(c3O[C@@H]2O[C@H](CO)[C@@H](O)[C@H](O)[C@H]2O[C@H]2C[C@](C)(N)[C@H](O)[C@H](C)O2)Oc2ccc(cc2Cl)[C@H]1O | disc diffusion | ATCC29213 | 15.6 µg/disc, 24 h | 16
